The values that follow come from ChEMBL document CHEMBL2417369, “Synthesis and evaluation of heteroaryl substituted diazaspirocycles as scaffolds to probe the ATP-binding site of protein kinases” (Bioorg Med Chem, 2013).

The target of assay [1] is Mitogen-activated protein kinase 3 (Homo sapiens, UniProt P27361). Nature of the assay: Inhibition of MAPK3 (unknown origin) at 30 uM by microfluidic mobility shift assay relative to control. The method, boiled down:
(§1)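 Single-point screen at 30 µM test compound across a 24-kinase panel in a microfluidic assay format. ATP was set near each enzyme's Km,[ATP]. […] The pan-AGC inhibitor H-89 served as an internal control on every assay plate.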

Assay [2] addresses Tyrosine-protein kinase BTK (Homo sapiens) (UniProt Q06187). Nature of the assay: Inhibition of BTK (unknown origin) at 30 uM by microfluidic mobility shift assay relative to control. The method, boiled down: as §1
Assay [3] concerns the target Fibroblast growth factor receptor 2 (Homo sapiens) (UniProt P21802). Briefly: Inhibition of FGFR2 (unknown origin) at 30 uM by microfluidic mobility shift assay relative to control. An outline of the steps: as §1
In assay [4] the test system is T1, Receptor-type tyrosine-protein kinase FLT3 (Homo sapiens), P36888 [D835Y].
T1 sequence (whole entry): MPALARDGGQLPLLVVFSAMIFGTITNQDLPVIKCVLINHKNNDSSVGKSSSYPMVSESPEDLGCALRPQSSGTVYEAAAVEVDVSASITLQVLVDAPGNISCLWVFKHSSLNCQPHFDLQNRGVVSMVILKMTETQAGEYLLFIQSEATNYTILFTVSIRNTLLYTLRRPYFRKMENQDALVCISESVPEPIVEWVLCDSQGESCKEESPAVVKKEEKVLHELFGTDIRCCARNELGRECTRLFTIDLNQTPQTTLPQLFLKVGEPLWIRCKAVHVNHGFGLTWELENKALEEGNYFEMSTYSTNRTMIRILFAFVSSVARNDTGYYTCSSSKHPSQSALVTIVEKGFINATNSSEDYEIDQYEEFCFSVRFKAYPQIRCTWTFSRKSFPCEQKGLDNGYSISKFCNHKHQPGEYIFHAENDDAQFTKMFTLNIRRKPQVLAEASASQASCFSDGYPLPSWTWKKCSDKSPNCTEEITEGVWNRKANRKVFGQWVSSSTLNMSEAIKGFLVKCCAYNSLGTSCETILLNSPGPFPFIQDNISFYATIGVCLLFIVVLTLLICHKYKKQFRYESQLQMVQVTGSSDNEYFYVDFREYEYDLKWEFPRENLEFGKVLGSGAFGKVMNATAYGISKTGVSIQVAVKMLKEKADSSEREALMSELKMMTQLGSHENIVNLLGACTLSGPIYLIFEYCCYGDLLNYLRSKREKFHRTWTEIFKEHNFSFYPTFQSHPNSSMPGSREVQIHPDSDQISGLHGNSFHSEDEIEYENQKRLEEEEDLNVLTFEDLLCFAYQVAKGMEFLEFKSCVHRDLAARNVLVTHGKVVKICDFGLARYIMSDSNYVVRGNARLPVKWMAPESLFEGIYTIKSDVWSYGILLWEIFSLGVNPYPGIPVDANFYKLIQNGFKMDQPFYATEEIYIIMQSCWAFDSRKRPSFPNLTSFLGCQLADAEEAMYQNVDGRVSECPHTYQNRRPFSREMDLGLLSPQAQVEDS
Briefly: Inhibition of FLT3 D835Y mutant (unknown origin) at 30 uM by microfluidic mobility shift assay relative to control. An outline of the steps: as §1

The target in assay [5] is Protein kinase C beta type (Homo sapiens) (UniProt P05771). Nature of the assay: Inhibition of PKCbeta-1 (unknown origin) at 30 uM by microfluidic mobility shift assay relative to control. The method, boiled down:
as §1

The subject of assay [6] is Tyrosine-protein kinase ABL1 (Homo sapiens), P00519 [T315I]. Briefly: Inhibition of ABL T315I mutant (unknown origin) at 30 uM by microfluidic mobility shift assay relative to control. The class given is protein assay. An outline of the steps: as §1
Assay [7] addresses T2, Inhibitor of nuclear factor kappa-B kinase subunit beta (Homo sapiens) (UniProt O14920).
T2 sequence (whole entry): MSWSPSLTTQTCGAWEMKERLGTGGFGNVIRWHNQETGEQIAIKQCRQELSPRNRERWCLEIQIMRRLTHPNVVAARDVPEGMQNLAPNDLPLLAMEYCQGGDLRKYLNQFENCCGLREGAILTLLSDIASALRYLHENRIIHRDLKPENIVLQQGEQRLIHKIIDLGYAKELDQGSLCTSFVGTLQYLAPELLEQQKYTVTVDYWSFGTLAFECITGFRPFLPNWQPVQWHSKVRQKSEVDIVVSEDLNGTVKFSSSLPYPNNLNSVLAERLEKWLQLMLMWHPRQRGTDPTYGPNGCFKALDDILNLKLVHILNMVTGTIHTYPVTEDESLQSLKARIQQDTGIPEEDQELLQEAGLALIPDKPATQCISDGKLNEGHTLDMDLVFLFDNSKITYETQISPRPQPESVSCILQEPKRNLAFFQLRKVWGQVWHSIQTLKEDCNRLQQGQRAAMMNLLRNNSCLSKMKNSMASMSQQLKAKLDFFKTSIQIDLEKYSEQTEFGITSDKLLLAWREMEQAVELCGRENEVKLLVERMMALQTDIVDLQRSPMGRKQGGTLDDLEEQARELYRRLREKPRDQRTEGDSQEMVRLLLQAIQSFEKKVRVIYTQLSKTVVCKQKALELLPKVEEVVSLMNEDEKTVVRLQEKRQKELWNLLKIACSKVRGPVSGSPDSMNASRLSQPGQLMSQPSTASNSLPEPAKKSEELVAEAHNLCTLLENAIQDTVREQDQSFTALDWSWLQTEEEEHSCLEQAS
Nature of the assay: Inhibition of IKKbeta (unknown origin) at 30 uM by microfluidic mobility shift assay relative to control. The method, boiled down: as §1

The species entered for assay [8] is Homo sapiens. Nature of the assay: Inhibition of CAMK2 (unknown origin) at 30 uM by microfluidic mobility shift assay relative to control. An outline of the steps:
as §1

Assay [9] is filed under the species Homo sapiens. Nature of the assay: Inhibition of CSNK1 (unknown origin) at 30 uM by microfluidic mobility shift assay relative to control. The method, boiled down:
as §1

Assay [10] addresses T3, Aurora kinase C (Homo sapiens) (UniProt Q9UQB9).
T3 sequence (whole entry): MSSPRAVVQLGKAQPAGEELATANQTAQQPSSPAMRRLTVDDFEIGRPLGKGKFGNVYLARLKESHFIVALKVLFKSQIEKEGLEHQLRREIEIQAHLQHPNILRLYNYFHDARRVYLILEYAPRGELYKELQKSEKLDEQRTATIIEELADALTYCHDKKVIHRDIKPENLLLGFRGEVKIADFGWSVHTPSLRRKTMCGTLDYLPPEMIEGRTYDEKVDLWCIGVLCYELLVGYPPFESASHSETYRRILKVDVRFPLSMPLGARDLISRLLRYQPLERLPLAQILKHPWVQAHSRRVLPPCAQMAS
Nature of the assay: Inhibition of AURC (unknown origin) at 30 uM by microfluidic mobility shift assay relative to control. An outline of the steps:
as §1

The species named for assay [11] is Homo sapiens. Nature of the assay: Inhibition of DYRK1 (unknown origin) at 30 uM by microfluidic mobility shift assay relative to control. The method, boiled down: as §1

Structures are written as SMILES.

Chain of Protein kinase C beta type (Homo sapiens) (P05771 2-671 limits assumed): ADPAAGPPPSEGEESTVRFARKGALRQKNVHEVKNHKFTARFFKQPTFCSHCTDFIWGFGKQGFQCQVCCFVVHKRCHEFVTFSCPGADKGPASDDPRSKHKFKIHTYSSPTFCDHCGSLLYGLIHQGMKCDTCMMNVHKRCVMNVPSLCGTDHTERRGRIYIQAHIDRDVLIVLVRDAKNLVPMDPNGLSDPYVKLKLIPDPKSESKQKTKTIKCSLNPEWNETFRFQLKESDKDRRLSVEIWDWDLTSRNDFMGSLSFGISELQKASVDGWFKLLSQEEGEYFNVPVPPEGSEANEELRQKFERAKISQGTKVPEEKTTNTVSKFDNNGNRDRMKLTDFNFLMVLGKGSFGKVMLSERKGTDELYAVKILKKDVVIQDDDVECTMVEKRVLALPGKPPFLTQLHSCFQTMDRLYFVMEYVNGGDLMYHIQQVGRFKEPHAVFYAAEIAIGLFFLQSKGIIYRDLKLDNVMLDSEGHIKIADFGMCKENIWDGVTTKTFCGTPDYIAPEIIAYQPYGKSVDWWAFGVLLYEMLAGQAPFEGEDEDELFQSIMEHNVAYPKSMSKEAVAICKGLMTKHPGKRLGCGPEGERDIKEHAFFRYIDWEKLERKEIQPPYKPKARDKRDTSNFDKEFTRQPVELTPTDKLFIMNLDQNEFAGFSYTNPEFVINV
Chain of Tyrosine-protein kinase BTK (Homo sapiens) (Q06187 whole entry): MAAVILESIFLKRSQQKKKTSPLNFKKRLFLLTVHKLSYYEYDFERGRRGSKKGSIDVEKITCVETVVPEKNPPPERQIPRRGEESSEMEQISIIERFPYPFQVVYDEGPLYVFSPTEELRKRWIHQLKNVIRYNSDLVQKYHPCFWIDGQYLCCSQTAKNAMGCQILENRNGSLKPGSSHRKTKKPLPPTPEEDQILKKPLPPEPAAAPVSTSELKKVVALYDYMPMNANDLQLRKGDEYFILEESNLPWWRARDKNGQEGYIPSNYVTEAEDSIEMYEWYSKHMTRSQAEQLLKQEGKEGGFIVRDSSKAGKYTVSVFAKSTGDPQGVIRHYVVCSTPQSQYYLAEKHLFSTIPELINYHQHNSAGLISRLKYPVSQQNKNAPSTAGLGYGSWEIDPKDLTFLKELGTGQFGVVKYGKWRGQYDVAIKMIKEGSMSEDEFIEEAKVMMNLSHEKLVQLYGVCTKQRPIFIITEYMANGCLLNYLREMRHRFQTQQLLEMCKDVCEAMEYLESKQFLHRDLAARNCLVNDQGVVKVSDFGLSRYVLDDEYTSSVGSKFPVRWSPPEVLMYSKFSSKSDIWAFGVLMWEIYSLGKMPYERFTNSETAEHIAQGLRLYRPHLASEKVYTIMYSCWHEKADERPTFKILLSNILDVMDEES
Chain of Mitogen-activated protein kinase 3 (P27361 whole entry): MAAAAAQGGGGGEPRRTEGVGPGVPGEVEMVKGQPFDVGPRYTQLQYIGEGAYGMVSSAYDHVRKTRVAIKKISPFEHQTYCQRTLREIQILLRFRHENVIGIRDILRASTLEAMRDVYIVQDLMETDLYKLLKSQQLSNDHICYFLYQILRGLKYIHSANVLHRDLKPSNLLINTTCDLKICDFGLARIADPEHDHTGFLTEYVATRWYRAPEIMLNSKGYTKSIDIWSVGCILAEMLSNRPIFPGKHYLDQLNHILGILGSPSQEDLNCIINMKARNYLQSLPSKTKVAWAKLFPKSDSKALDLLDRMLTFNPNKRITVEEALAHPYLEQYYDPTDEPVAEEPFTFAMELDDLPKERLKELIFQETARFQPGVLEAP
Chain of Fibroblast growth factor receptor 2 (Homo sapiens) (P21802 22-821 limits assumed): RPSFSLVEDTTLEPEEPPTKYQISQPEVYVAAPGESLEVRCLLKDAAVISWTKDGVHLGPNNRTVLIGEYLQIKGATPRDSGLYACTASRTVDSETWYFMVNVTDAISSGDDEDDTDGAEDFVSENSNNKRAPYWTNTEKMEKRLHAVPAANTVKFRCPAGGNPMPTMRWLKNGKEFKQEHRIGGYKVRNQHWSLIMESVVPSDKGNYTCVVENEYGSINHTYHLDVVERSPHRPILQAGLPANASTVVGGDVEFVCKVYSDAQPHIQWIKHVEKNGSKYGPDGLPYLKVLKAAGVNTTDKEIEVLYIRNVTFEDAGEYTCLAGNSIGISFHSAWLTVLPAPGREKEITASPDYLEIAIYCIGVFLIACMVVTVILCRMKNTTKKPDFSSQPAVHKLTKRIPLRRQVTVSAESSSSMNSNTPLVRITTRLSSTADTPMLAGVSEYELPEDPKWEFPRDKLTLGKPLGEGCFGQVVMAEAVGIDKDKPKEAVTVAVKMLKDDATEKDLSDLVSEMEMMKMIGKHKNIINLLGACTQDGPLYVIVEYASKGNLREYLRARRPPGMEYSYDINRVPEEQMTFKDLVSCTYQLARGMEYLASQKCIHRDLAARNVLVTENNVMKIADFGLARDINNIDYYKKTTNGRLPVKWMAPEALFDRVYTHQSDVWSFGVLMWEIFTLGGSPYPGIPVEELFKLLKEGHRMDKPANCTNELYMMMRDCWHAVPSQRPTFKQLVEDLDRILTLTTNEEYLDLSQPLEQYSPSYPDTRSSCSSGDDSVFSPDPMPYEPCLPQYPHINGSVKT

As to `c1ccc(CC2CCC3(CCN(c4ncnc5[nH]cnc45)CC3)NC2)cc1` (racemic), the inhibition (usually the percentage by which the read-out fell short of the control) in [1] was 7%; in assay [2] it was 0%; in assay [3], 20%; in [4], 56%; in assay [5], 38%; in [6], 16%. Moreover, the inhibition was 83% in assay [7]; 9% in the assay listed under Homo sapiens [8]; 14% in the assay listed under Homo sapiens [9]; 61% in assay [10]; 13% in the assay filed under Homo sapiens [11].

For the molecule `c1ccc(CC2CCNC3(CCN(c4ncnc5[nH]cnc45)CC3)C2)cc1` (racemic), the inhibition came to 9% in [1]; 11% in [2]; 18% in assay [3]; 22% in assay [4]; 76% in assay [5]; 17% in [6]. Further, the inhibition came out at 95% in assay [7]; 17% in the assay listed under Homo sapiens [8]; 11% in the assay filed under Homo sapiens [9]; 46% in assay [10]; 7% in the assay filed under Homo sapiens [11].

For the molecule `c1ccc(C2CCNC3(CCN(c4ncnc5[nH]cnc45)CC3)C2)cc1` (racemic), the inhibition in assay [1] was found to be 13%; in [2] it was 0%; in assay [3] it was 15%; in assay [4], 45%; in assay [5] it was 65%; in assay [6], 14%. Besides, the inhibition in assay [7] came out at 100%; in the assay filed under Homo sapiens [8], 13%; in the assay filed under Homo sapiens [9], 11%; in [10], 54%; in the assay filed under Homo sapiens [11] it was 8%.
